Assay [1] in a line: Cytotoxicity against human PANC1 cells in nutrient-deprived medium after 24 hrs by WST-8 assay. In kind it is functional, PANC-1. In short, it runs like this: (§1)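 PANC-1 cells were seeded at 1.5 × 10^4/well and grown 24 h in DMEM at 37 °C, 5% CO2. They were washed with D-PBS, then exposed to serial dilutions in DMEM or NDM for 24 h, with control and blank wells. Viability was read by WST-8 (10% in DMEM, 3 h, A450), averaged over three wells: (test−blank)/(control−blank)×100.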

In assay [2] the test system is PANC-1. The assay is described as follows: Cytotoxicity against human PANC1 cells after 24 hrs by WST-8 assay in presence of DMEM. In kind it is functional, cell-based. In short, it runs like this: as §1
In assay [3] the target is T1, Caspase-3 (Homo sapiens) (UniProt P42574).
T1 sequence (whole entry): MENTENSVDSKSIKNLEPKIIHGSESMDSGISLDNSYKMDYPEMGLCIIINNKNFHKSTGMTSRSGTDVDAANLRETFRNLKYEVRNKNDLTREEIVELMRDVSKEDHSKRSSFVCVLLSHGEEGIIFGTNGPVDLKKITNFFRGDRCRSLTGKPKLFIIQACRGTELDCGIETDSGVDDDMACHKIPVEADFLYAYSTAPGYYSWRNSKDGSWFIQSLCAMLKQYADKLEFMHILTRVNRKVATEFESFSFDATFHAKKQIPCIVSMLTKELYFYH
The assay is described as follows: Induction of caspase3 (unknown origin) cleavage after 4 hrs by Western blotting analysis in presence of nutrient-deprived medium. The gist of the method:
(§2)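 Proteins were separated by SDS-PAGE (0.1% SDS) and transferred to PVDF. Membranes were blocked, washed in PBS with 0.1% polysorbate 20, and incubated overnight at room temperature with primary antibodies. HRP-conjugated secondary antibody was applied for 45 min at room temperature, and bands were detected by enhanced chemiluminescence.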

Assay [4] deals with PANC-1. The assay is described as follows: Induction of apoptosis in human PANC1 cells in nutrient-deprived medium assessed as disruption of cell organelles at 1 uM after 24 hrs by phase contrast microscopy relative to control. In kind it is functional, cell-based. In short, it runs like this:
(§3)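 Cells were seeded at 1 × 10^6 per 60 mm dish and allowed to attach for 24 h. They were washed twice and treated with 1 µM in DMEM or NDM for 24 h. EB/AO dye mixture (100 µg/ml each, in PBS) was added, and cells were imaged in fluorescent and phase-contrast modes at 40× objective. AO marks viable cells green; EB marks late apoptotic/necrotic cells red.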

The species entered for assay [5] is Homo sapiens. The assay is described as follows: Inhibition of AKT (unknown origin) phosphorylation at S437 at 100 uM after 4 hrs by Western blotting analysis in presence of DMEM. In short, it runs like this: as §2
For assay [6], the system named is PANC-1. The assay is described as follows: Induction of apoptosis in human PANC1 cells in nutrient-deprived medium assessed as rupture of cell membrane at 1 uM after 24 hrs by phase contrast microscopy relative to control. In kind it is functional, cell-based. In short, it runs like this: as §3
Assay [7] concerns PANC-1. The assay is described as follows: Induction of apoptosis in human PANC1 cells in nutrient-deprived medium assessed as cell swelling at 1 uM after 24 hrs by phase contrast microscopy relative to control. In kind it is functional, cell-based. In short, it runs like this:
as §3

Assay [8] concerns PANC-1. The assay is described as follows: Induction of apoptosis in human PANC1 cells in nutrient-deprived medium assessed as late apoptotic and necrotic cells at 1 uM after 24 hrs by ethidium bromide/acridine orange staining-based fluorescence microscopy relative to control. The class given is functional, cell-based. The gist of the method: as §3
The target in assay [9] is T1, Caspase-3 (Homo sapiens). The assay is described as follows: Induction of caspase3 (unknown origin) cleavage after 4 hrs by Western blotting analysis in presence of DMEM. The gist of the method:
as §2

The species named for assay [10] is Homo sapiens. The assay is described as follows: Inhibition of AKT (unknown origin) phosphorylation at S437 at 1 to 100 uM after 4 hrs by Western blotting analysis in presence of nutrient-deprived medium. The gist of the method: as §2
Assay [11] is filed under the species Homo sapiens. The assay is described as follows: Inhibition of AKT (unknown origin) phosphorylation at T308 at 100 uM after 4 hrs by Western blotting analysis in presence of DMEM. The gist of the method: as §2
The species entered for assay [12] is Homo sapiens. The assay is described as follows: Inhibition of AKT (unknown origin) phosphorylation at T308 at 1 to 100 uM after 4 hrs by Western blotting analysis in presence of nutrient-deprived medium. The gist of the method:
as §2

Assay [13] has as its system PANC-1. The assay is described as follows: Induction of apoptosis in human PANC1 cells in nutrient-deprived medium assessed as translocation of phosphatidylserine to external surface at 1 uM after 12 hrs by Annexin V-FITC/propidium iodide staining-based fluorescence microscopy. In kind it is functional, cell-based.
The test system of assay [14] is PANC-1. The assay is described as follows: Ratio of arctigenin PC50 to compound PC50 for human PANC1 cells. In kind it is functional.

Structures are written as SMILES. Calls of active or inactive are those of the source. The rule behind the calls is not given here. Bounds are passed on as bounds.

Compound `Nc1ccn([C@@H]2O[C@H](CO)[C@@H](O)C2(F)F)c(=O)n1` [GEMCITABINE] had a PC50 in [1] greater than 200 µM. Besides, the result with PANC-1 [2] was inactive.
As for `N/C(=N\NC(=S)N1CCCC1)c1ccccn1`, in assay [1], the PC50 came to 0.78 µM.
In the case of `N/C(=N\NC(=S)N1CCOCC1)c1ccccn1`, in assay [1], the PC50 is 1.6 µM.
For the compound `N/C(=N\NC(=S)N1CCSCC1)c1ccccn1`, in assay [1], the PC50 amounted to 1.9 µM.
With `N/C(=N\NC(=S)N1CCCCCC1)c1ccccn1`, in [1], the PC50 was 1.4 µM.
The same measure, in the same setting: to `CC(=O)O[C@H]1C(=O)[C@@]2(C)[C@H]([C@H](OC(=O)c3ccccc3)[C@]3(O)C[C@H](OC(=O)[C@H](O)[C@@H](NC(=O)c4ccccc4)c4ccccc4)C(C)=C1C3(C)C)[C@]1(OC(C)=O)CO[C@@H]1C[C@@H]2O` [PACLITAXEL] belongs greater than 200 µM; to `COc1cc(C[C@H]2C(=O)OC[C@@H]2Cc2ccc(OC)c(OC)c2)ccc1O` [ARCTIGENIN], 0.85 µM; to `N/C(=N\NC(=S)N1CCCCC1)c1ccccn1`, 1.6 µM.
In assay [1], `Cc1ccnc(/C(N)=N/NC(=S)N2CCSCC2)c1` registered a PC50 of 1.9 µM.
Turning to `N/C(=N\NC(=S)N1CCN(c2ccccn2)CC1)c1ccccn1`, the Activity result at Caspase-3 (Homo sapiens) [3] and at Caspase-3 (Homo sapiens) [9] was “Dose-dependent effect” throughout. For the same compound, the outcome in the assay on PANC-1 [4], in the assay on PANC-1 [6], in the assay with PANC-1 [7], in the assay with PANC-1 [8] and in the assay on PANC-1 [13] was Active. Besides, the inhibition entry in the assay filed under Homo sapiens [5], in the assay listed under Homo sapiens [10], in the assay listed under Homo sapiens [11] and in the assay filed under Homo sapiens [12] was “inactive” in each case. The compound also came in with a PC50 in [1] of 0.78 µM.
Take `Cc1ccnc(/C(N)=N/NC(=S)N2CCOCC2)c1`: in assay [1], the PC50 was determined as 1.8 µM.
The compound `Cc1ccnc(/C(N)=N/NC(=S)N2CCCCC2)c1` gave a PC50 in assay [1] of 1.8 µM.
Take `Cc1ccnc(/C(N)=N/NC(=S)N2CCCC2)c1`: the Ratio in the assay on PANC-1 [14] worked out at 2. This compound returned a PC50 in assay [1] of 0.37 µM.
With `Cc1ccnc(/C(N)=N/NC(=S)N2CCCCCC2)c1`, the PC50 in [1] worked out at 1.7 µM.
Regarding `Cc1ccnc(/C(N)=N/NC(=S)N2CCN(c3ccccn3)CC2)c1`, the PC50 in [1] is 0.68 µM.

(Values after ChEMBL document CHEMBL3102794, “Discovery of 2-pyridineformamide thiosemicarbazones as potent antiausterity agents” (2014).)
